One series relates to dengue virus type 2. In words: Antiviral activity against Dengue virus serotype 2 New Guinea C infected in pre-seeded Huh-7 cells assessed as inhibition of viral replication incubated for 72 hrs by immunodetection based direct yield reduction assay. In kind it is functional, organism-based. The conditions noted are these: huh-7.
Another series concerns MDCK. The experiment in a line: Cytotoxicity against MDCK cells assessed as reduction in cell viability measured after 24 hrs by MTT assay. In kind it is cell-based, Canis lupus familiaris. Conditions: dog, mdck, 24 h. A general note: Tetrazolium assays rely on reduction of a dye to a coloured formazan, in cell work by metabolically active cells.
A further series deals with Influenza A virus. In words: Antiviral activity against Influenza A Puerto Rico/8/34/H1N1 infected in human A549 cells assessed as reduction in viral protein expression at 20 uM treated for 2 to 6 hrs post infection and measured following infection of MDCK cells with supernatant for 24 hrs by time-of-addition assay. The conditions noted are these: A/Puerto Rico/8/1934(H1N1), time 2-6 hrs. In kind it is functional, organism-based.

The next series concerns Zika virus. The experiment in a line: Antiviral activity against Zika virus H/PF/2013 infected in pre-seeded Huh-7 cells assessed as inhibition of viral replication incubated for 72 hrs by immunodetection based direct yield reduction assay. In kind it is functional, organism-based. The conditions noted are these: H/PF/2013, Huh-7, 72 h. In outline:
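Direct yield reduction in Huh7 cells (7000/well), infected with 50 TCID₅₀ of DENV or ZIKV, or 25 TCID₅₀ of WNV. Adsorption 1 h at 37 °C, then virus removed and serial compound dilutions added. Incubated 72 h (DENV, ZIKV) or 48 h (WNV). Viral antigen immunodetected on the monolayer. IC₅₀ by non-linear regression, mean of three experiments. SI = CC₅₀ (Huh7, CellTiter-Glo luminescence)/IC₅₀.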

The next series concerns SARS-CoV-2. The experiment in a line: Antiviral activity against SARS-COV 2 infected in human Caco-2 cells assessed as inhibition of viral replication at MOI of 0.01 and incubated after 2 hrs post infection for 48 hrs by immunodetection assay. In kind it is functional, organism-based. Conditions: Severe acute respiratory syndrome coronavirus 2, Caco-2.
Series [1] can be described thus: Cytotoxicity against African green monkey Vero E6 cells infected with SARS-COV-2 by celltiter-glo luminescent cell viability assay. In kind it is cell-based, Vero C1008. Conditions: chlorocebus sabaeus, Vero E6 cells infected with SARS-COV-2. Summed up:
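Compound-exposed cells assessed by CellTiter-Glo luminescence versus DMSO control; CC50 from dose-response.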

For series [2], the target named is PIK3CA (Phosphatidylinositol 4,5-bisphosphate 3-kinase catalytic subunit alpha isoform) (Homo sapiens, UniProt P42336). The experiment in a line: Inhibition of human full length PIK3CA assessed as residual activity at 5 uM using PI:PS (1:3) as a substrate incubated for 10 mins by scintillation counting analysis relative to control. Conditions: full length PIK3CA enzyme, probe PI:PS (1:3), read-out: Activity. In outline:
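Radiometric kinase reaction with 10–50 ng enzyme and compound fixed at 5 μM, 10 μL at 30 °C for 10 min. Reactions spotted on filter and counted by scintillation. Residual activity is the mean ± SD of two independent experiments.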

Series [3] can be described thus: Selectivity index, ratio of CC50 for human Calu-3 cells infected with SARS-COV-2 to IC50 for SARS-COV 2 infected in human Calu-3 cells. In kind it is toxicity, cell-based. Conditions: read-out: Selectivity Index.

The source made the active and inactive calls. No cut-off for these calls is given here.

For orientation: IC50 means the concentration at which inhibition is half-maximal. Usually CC50 stands for the concentration that lowers cell viability or growth by half.

PIK3CA (Phosphatidylinositol 4,5-bisphosphate 3-kinase catalytic subunit alpha isoform), sequence (P42336 whole entry, canonical isoform): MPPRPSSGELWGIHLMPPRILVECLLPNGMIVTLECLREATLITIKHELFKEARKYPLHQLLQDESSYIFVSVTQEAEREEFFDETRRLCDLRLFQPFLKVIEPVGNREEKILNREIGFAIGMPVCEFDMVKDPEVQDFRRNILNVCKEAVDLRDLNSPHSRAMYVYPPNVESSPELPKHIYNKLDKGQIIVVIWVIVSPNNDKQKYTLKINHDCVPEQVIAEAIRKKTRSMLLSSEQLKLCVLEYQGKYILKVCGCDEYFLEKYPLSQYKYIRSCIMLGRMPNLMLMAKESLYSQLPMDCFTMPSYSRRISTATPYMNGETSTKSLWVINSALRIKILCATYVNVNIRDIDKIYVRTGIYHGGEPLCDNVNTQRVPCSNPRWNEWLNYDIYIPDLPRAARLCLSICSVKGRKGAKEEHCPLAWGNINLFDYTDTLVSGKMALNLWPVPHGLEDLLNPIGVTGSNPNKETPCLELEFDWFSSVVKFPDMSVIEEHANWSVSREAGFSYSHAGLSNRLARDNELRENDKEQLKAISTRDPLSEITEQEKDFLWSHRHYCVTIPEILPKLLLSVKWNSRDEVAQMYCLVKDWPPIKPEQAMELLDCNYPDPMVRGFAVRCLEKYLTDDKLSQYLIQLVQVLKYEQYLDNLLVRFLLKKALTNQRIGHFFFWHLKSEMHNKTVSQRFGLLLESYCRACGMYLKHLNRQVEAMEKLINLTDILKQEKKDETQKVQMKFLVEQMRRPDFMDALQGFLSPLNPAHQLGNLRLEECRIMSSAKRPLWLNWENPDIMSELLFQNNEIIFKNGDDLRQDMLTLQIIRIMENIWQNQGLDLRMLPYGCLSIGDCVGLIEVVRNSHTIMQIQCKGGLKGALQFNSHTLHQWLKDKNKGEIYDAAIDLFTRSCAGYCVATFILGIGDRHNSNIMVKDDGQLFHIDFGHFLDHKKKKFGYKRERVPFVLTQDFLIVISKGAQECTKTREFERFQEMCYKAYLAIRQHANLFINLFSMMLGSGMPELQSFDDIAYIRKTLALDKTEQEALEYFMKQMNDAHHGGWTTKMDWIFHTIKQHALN

As for `FC(F)(F)c1cccc(Nc2nc(NCCOc3ccccc3)nc3[nH]cnc23)c1`, the figures for the IC50 entry in the series with dengue virus type 2, in the series on Zika virus and in the series on SARS-CoV-2 were “Not Active”, 0.8 µM and 5.9 µM, respectively. Moreover, the figures for the CC50 (with MDCK; in series [1]) were 77 µM and 200 µM, respectively. In addition, the Activity result in the series on Influenza A virus is “Active”. Also, in series [2], the activity at 10 min, 5 µM stood at 66%. In addition, the selectivity ratio in series [3] amounted to 240.

The values above are taken from ChEMBL document CHEMBL4842338, “System-oriented optimization of multi-target 2,6-diaminopurine derivatives: Easily accessible broad-spectrum antivirals active against flaviviruses, influenza virus and SARS-CoV-2” (Eur J Med Chem, 2021).
